High-throughput results as filed in PubChem.
PglD DTNB – C. jejuni PglD acetyltransferase inhibitors, primary screen, biochemical, DTNB colorimetric, single point | AID 602405, 2012 | UDP-N-acetylbacillosamine N-acetyltransferase PglD (Campylobacter jejuni) | inhibition, % at 12.5 µM | purified PglD enzyme, DTNB colorimetric CoA detection | hit rate 0.098% among 360,000; in the data active means inhibition above about 16%, passing the limit was not always enough; inconclusive means no clear call, values can overlap the other calls
SR-BI HDL uptake – inhibitors of SR-BI mediated HDL lipid uptake, primary screen, ldlA[mSR-BI] cells, fluorescence, single point | ldlA[mSR-BI] CHO cells, DiI-HDL uptake fluorescence, 3 h | hit rate 0.96% among 320,000 | inhibition, % at 12.5 µM;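 active means mean replicate inhibition of at least 70% and a set share of replicates each scoring 70 or more; inconclusive means meets just one of the two criteria; inactive means fails both criteria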;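 further: 0% = median of neutral control wells and 100% = median of positive control wells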
Target sequence (Q61009 whole entry, looked up): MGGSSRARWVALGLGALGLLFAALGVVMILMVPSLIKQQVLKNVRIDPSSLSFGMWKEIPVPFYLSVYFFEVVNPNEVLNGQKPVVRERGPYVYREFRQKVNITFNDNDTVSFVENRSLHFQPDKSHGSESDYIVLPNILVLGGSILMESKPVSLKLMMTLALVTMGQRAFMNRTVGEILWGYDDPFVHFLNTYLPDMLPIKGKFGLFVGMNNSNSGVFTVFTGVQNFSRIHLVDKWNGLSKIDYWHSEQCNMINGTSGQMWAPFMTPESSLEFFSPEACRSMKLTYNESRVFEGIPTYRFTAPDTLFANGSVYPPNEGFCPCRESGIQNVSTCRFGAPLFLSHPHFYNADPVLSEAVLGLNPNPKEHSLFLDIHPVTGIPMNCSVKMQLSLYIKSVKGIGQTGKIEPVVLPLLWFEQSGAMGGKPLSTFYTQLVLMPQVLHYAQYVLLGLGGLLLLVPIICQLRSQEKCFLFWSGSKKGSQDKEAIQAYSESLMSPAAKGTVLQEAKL
Env fusion inh – inhibitors of HIV-1 Env-driven cell-cell fusion, primary screen, HeLa-JRFL effector, CEM21 target cells, luciferase. hit rate 1.1% among 360,000. AID 651610, 2012. inhibition, % at 12.3 µM;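 active means mean replicate inhibition score of at least 50 and every replicate individually at or above 50; inconclusive means only one of the two criteria met; inactive means mean below 50 and not all replicates reaching 50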;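 further: 0% = plate neutral controls and 100% = maraviroc near 300 nM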
N-glyco inh – increase of ERlucT glycosylation luciferase signal, primary screen, N-linked glycosylation inhibitor project, D54 ERlucT cells, luminescence, set 2; reporter increase, % at 12.5 µM; AID 588692, 2011; D54 ERlucT glycosylation luciferase reporter, 24 h; percent of 100 nM tunicamycin response; hit rate 0.23% among 360,000;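 active means mean luciferase reporter signal, scaled so untreated is 0 and the glycosylation-blocking control 100, at or above a set limit in every replicate; inconclusive means mean reaches the limit but not every replicate does; inactive means mean below the limit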;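 further: luciferase carries N-glycosylation sites so blocking glycosylation raises the light; 0% = median of neutral control wells and 100% = median of 100 nM tunicamycin wells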
SR-BI uptake up – activators of SR-BI mediated DiI-HDL uptake, primary screen, ldlA[mSR-BI] CHO cells, DiI fluorescence. activation, % at 12.5 µM. AID 504775, 2011. 3 h; 100 = double the neutral-control signal. hit rate 0.096% among 320,000;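 active means mean replicate activation of at least 60% and every replicate at or above 60%; inconclusive means mean or all-replicate condition met, but not both; inactive means mean below 60% and not all replicates reaching 60%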;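 further: 0% = median plate neutral-control signal and 100% = twice that signal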
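Material: SR-BI-overexpressing, LDLR-lacking CHO cells | Dosing: Single compound concentration, delivered by pin transfer | Probe or stimulus: Labelled HDL, 10 µg/mL | Signal: Bottom-read cell fluorescence after medium removal, ex 550/em 595 nm | Schedule: 3 h, 37 °C | Evaluation: HDL uptake via cellular fluorescence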
Rtt109 Vps75 – inhibitors of C. albicans Rtt109/Vps75 HAT, primary screen, biochemical, ThioGlo CoA-SH fluorescence, plate reader; Histone acetyltransferase RTT109 (Candida albicans (strain SC5314 / ATCC MYA-2876)), …; purified Rtt109/Vps75, 4 h; inhibition, % at 34.9 µM; hit rate 0.16% among 330,000; AID 540336, 2011;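 active means inhibition of at least 50% in every replicate; inconclusive means best replicate reaches 50% inhibition but some replicates fall short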
* = called active by the depositor; i = inactive; ? = inconclusive; . = no result shown; [ ] = remark or other dose. In the library only some 1.9% were active in any assay of this set; here they are far more common.

SMILES	PglD DTNB	SR-BI HDL uptake	Env fusion inh	N-glyco inh	SR-BI uptake up	Rtt109 Vps75
CC[C@@]1(C(=O)OC)N[C@H](CN(C)C(=O)Nc2ccc(OC)cc2)[C@@H]2C(=O)N(Cc3ccccc3)C(=O)[C@@H]21	1	-2	70*	2	2	8
CC(C)(C)n1nnnc1C(c1cccc(C#N)c1)N1CCCCCC1 (centres undefined)	3	-10	94*	-2	10	7
COc1ccc(S(=O)(=O)Nc2cccc3c2O[C@H](CN(C)C(=O)Nc2c(C)noc2C)[C@H](C)CN([C@H](C)CO)C3=O)cc1	2	.	.	.	.	.
O=C(CC12CC3CC(CC(C3)C1)C2)NCc1ccccc1	1	-4	-2	-2	4	-18
C[C@@H]1CN([C@@H](C)CO)C(=O)c2cccc(NC(=O)c3cnccn3)c2O[C@H]1CN(C)Cc1ccc(Cl)c(Cl)c1	2	.	63*[16.7 µM]	.	.	.
COc1ccc(NC(=O)Nc2ccc3c(c2)C(=O)N([C@H](C)CO)C[C@H](C)[C@H](CN(C)Cc2ccccc2)OCCCC[C@H](C)O3)cc1	2	.	74*[16.7 µM]	.	.	.
COc1ccc(NC(=O)Nc2ccc3c(c2)C(=O)N([C@@H](C)CO)C[C@@H](C)[C@H](CN(C)Cc2ccc(Cl)c(Cl)c2)OCCCC[C@H](C)O3)cc1	-1	.	60*[16.7 µM]	.	.	.
O=C(C[C@@H]1CC[C@@H]2[C@H](COC[C@@H](O)CN2C(=O)C2CC2)O1)NCc1ccncc1	-4	.	.	.	.	.
COCCCNC(=O)c1ccc(Cn2c(=O)c3ccccc3n(CC(=O)NCCc3ccc(OC)c(OC)c3)c2=O)cc1	0	81*	-5	2	-81	-1
CCCNC(=O)[C@H]1[C@H](CO)[C@H]2Cn3c(ccc(/C=C/c4ccccc4)c3=O)[C@@H]1N2C(=O)c1ccccc1	1	.	.	.	.	.
C[C@H]1CN([C@@H](C)CO)C(=O)Cc2cc(NC(=O)Cc3ccccc3)ccc2O[C@H]1CN(C)S(=O)(=O)c1ccccc1	4	.	73*[16.7 µM]	.	.	.
C[C@H]1CN([C@@H](C)CO)C(=O)Cc2cc(NC(=O)Nc3ccc4c(c3)OCO4)ccc2O[C@H]1CN(C)S(=O)(=O)c1ccccc1	.	.	63*[16.7 µM]	.	.	.
CC(=O)N1C[C@H]2[C@@H](c3ccccc31)[C@@H](CO)N2C(=O)CC1CC1	6	.	.	.	.	.
C=CCn1c(SCc2c(C)noc2C)nc2cc(C(=O)O)ccc2c1=O	3	-12	-62	4	12	.
C(=NN=Cc1c[nH]c2ccccc12)c1c[nH]c2ccccc12	-3	.	-51	3	.	.
O=C(NCc1ccccc1)c1c[nH]c2ccc(S(=O)(=O)Nc3ccc4c(c3)OCCO4)cc2c1=O	0	18	.	0	-18	17
C[C@@H]1CN([C@H](C)CO)C(=O)Cc2cc(NC(=O)Cc3ccccc3)ccc2O[C@H]1CN(C)S(=O)(=O)c1ccccc1	1	.	21[16.7 µM]	.	.	.
CCSc1nnc(N2C(=O)CC(c3ccsc3)C3=C2CC(C)(C)CC3=O)s1 (centres undefined)	2	-11	58*	0	11	7
COc1cccc(C(=O)Nc2ccc3c(c2)C(=O)N(C)C[C@H](OC)[C@H](C)CN(CCc2ccccc2)[C@@H](C)CO3)c1	2	.	31[16.7 µM]	.	.	.
O=C(NNC(=O)c1ccccc1[N+](=O)[O-])c1ccc(NC(=O)c2ccccc2)cc1	4	46	-4	1	-46	-4
COCCCNC(=O)c1sc2ncnc(N3CCc4ccccc4C3)c2c1C	-2	61	78*	9	-61	10
O=C(NCc1ccccc1)[C@@H]1CCCN1C(=O)[C@@H]1CCCN1C(=O)c1cccc2ccccc12	.	.	75*	.	.	.
COCCN(C(=O)COC(=O)c1ccc(C=O)cc1)c1c(N)n(Cc2ccccc2)c(=O)[nH]c1=O	1	-16	58*	2	16	-8
COc1ccc(C(=O)CSC#N)cc1OC	.	-21	i	26*	21	-9
CCOc1ccc(C(=O)/C=C/c2ccc(OC)c(OC)c2)cc1	.	32	6	14	-32	-3
SMILES	PglD DTNB	SR-BI HDL uptake	Env fusion inh	N-glyco inh	SR-BI uptake up	Rtt109 Vps75
Cc1noc(C)c1NC(=O)N(C)C[C@H]1OCCCC[C@H](C)Oc2ccc(NC(=O)c3ccccc3)cc2C(=O)N([C@H](C)CO)C[C@@H]1C	1	.	68*[16.7 µM]	.	.	.
CC(C)NC(=O)N1C[C@H]2[C@@H](c3ccccc31)[C@H](CO)N2C(=O)c1ccccc1	-3	.	.	.	.	.
COc1cc(C(=O)NC2CCN(C)CC2)ccc1Nc1ncc2c(n1)N(CCc1ccccc1)CCC(=O)N2C	4	18	24	62*	-18	32
O=C(Nc1cccc(Cl)c1)c1ccc(NCCCN2CCOCC2)c([N+](=O)[O-])c1	.	71*	.	4	-71	3
C[C@@H]1CCCCO[C@H](CN(C)S(C)(=O)=O)[C@@H](C)CN([C@@H](C)CO)C(=O)c2cc(NC(=O)Nc3ccc(F)cc3)ccc2O1	3	.	-7[16.7 µM]	.	.	.
CCOC(=O)c1cc2c(C)n(-c3ccc(OCC)cc3)c(C)c2ccc1=O	2	8	61*	-3	-8	7
COc1ccc2nc(N/C(N)=N/S(C)(=O)=O)nc(C)c2c1	-1	-1	61*	3	1	1
COc1ccc(NC(=O)Nc2ccc3c(c2)C(=O)N([C@H](C)CO)C[C@H](C)[C@H](CN(C)Cc2ccc(C(F)(F)F)cc2)OCCCC[C@@H](C)O3)cc1	-3	.	-108[16.7 µM]	.	.	.
C[C@@H]1CN([C@H](C)CO)C(=O)c2cccc(NS(=O)(=O)c3cccs3)c2O[C@H]1CN(C)Cc1ccc(C(F)(F)F)cc1	3	.	28[16.7 µM]	.	.	.
CCOC(=O)c1sc2nc(N3CCOCC3)c3c(c2c1N)CCCC3	-3	74*	-144	3	-74	-7
O=C(C[C@H]1C[C@@H]2c3cc(NC(=O)C4CCC4)ccc3O[C@@H]2[C@@H](CO)O1)NCC(F)(F)F	-1	.	88*[16.7 µM]	.	.	.
Cc1nc(NC(=O)c2ccccc2)sc1C	0	10	-56	-8	-10	4
Cc1ccccc1-c1cnc2c(c1)C(=O)N([C@@H](C)CO)C[C@@H](C)[C@@H](CN(C)CC1CC1)O2	.	.	13[16.7 µM]	.	.	.
